The text below walks through data of ChEMBL document CHEMBL2390866, “Novel pyrimidoazepine analogs as serotonin 5-HT(2A) and 5-HT(2C) receptor ligands for the treatment of obesity” (Eur J Med Chem, 2013).

For assay [1], the system named is Mus musculus. The assay can be described thus: Antiobesity activity in C57BL/6 mouse assessed as inhibition of body weight gain at 50 mg/kg, ip measured after 2 to 12 hrs relative to vehicle-treated control. The class given is functional. To be noted: C57BL/6, ip, route intraperitoneal.
For assay [2], the system named is Mus musculus. The assay can be described thus: Antiobesity activity in C57BL/6 mouse assessed as inhibition of food intake at 50 mg/kg, ip measured after 2 to 12 hrs relative to vehicle-treated control. The class given is functional. To be noted: C57BL/6, ip, route intraperitoneal. In outline:
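Male mice were acclimated 1 week at 23 ± 3 °C and 50 ± 20% humidity, then fasted 24 h. They were dosed once intraperitoneally with vehicle or compound: 50 mg/kg in C57BL/6, or 12.5, 25 or 50 mg/kg in B6.V-Lep^ob/J. Food intake was measured at 2, 6 and 12 h versus vehicle control.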

Assay [3] concerns the target T1, 5-hydroxytryptamine receptor 2A (Homo sapiens, UniProt P28223). The assay can be described thus: Displacement of [3H]-ketanserin from human recombinant 5HT-2A receptor expressed in CHOK1 cell membranes after 60 mins. Also noted: species or system CHO-K1. In short, it runs like this: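 Buffer was 50 mM Tris-HCl pH 7.4 with 5 mM CaCl2 and 0.1% ascorbic acid. Test compound added at a range of concentrations.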
(In general: Displacement assays read how much labelled ligand stays bound in the presence of the test substance.)

The target of assay [4] is T2, 5-hydroxytryptamine receptor 2C (Homo sapiens, UniProt P28335).
T2 sequence (P28335 whole entry): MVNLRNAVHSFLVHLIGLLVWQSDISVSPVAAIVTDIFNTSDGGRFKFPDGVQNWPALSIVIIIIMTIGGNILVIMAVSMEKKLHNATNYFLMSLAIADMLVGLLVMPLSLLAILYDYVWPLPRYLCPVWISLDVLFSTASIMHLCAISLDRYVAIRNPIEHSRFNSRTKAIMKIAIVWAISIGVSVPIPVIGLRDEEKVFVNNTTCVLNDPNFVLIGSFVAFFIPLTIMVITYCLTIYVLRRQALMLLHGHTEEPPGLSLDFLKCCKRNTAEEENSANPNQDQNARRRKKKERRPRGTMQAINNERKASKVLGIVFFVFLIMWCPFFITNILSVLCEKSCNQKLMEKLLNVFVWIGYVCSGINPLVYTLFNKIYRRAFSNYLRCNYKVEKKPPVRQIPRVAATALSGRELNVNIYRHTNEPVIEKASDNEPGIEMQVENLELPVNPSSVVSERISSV
The assay can be described thus: Agonist activity at serotonin-activated human recombinant 5HT-2C receptor expressed in HEK293 cells assessed as increase in intracellular calcium level after 5 mins measured for 1 min by fluorescence assay. The class given is functional, cell-based. In general terms: A change in cytosolic calcium serves as a functional read-out for many receptors and channels.

Assay [5] has as its target T2, 5-hydroxytryptamine receptor 2C. The assay can be described thus: Displacement of [3H]-mesulergine from human recombinant 5HT-2C receptor expressed in CHOK1 cell membranes after 30 mins. Also noted: species or system CHO-K1. In outline: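 Frozen CHO-K1 membranes expressing recombinant human 5-HT2C incubated with 1 nM [3H]mesulergine in 50 mM Tris-HCl pH 7.4 containing 0.1% ascorbic acid and pargyline. Mianserin defined nonspecific binding.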

For a further assay, the target named is D(2) dopamine receptor (Homo sapiens, UniProt P14416). The assay can be described thus: Displacement of [3H]-methylspiperone from dopamine D2L receptor (unknown origin) after 60 mins. In short, it runs like this: (§1)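 Receptor membranes incubated at 27 °C, 60 min for D2L and 30 min for D3, with [3H]methylspiperone (0.2 nM for D2L, 0.25 nM for D3) and test compound at a range of concentrations. Buffer was 50 mM Tris-HCl pH 7.4, 10 mM MgCl2, 1 mM EDTA, 120 mM NaCl. Nonspecific binding defined with haloperidol (D2) or GR103691 (D3). IC50 obtained by nonlinear regression.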
Chain of D(2) dopamine receptor (P14416 whole entry): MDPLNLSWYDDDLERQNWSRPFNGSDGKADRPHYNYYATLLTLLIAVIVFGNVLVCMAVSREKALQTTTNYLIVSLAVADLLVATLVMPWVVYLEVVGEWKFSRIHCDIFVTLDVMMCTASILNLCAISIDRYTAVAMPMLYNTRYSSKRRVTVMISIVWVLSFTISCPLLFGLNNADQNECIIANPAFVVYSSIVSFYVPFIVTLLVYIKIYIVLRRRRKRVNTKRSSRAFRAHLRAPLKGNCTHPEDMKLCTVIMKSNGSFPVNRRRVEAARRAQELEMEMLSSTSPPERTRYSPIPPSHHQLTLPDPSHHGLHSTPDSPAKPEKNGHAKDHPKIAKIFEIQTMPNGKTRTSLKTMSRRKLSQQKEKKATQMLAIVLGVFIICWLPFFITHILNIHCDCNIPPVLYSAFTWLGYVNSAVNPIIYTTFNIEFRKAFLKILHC

For another assay, the target named is D(3) dopamine receptor (Homo sapiens, UniProt P35462). The assay can be described thus: Displacement of [3H]-methylspiperone from dopamine D3 receptor (unknown origin) after 30 mins. In short, it runs like this: as §1
Chain of D(3) dopamine receptor (P35462 whole entry): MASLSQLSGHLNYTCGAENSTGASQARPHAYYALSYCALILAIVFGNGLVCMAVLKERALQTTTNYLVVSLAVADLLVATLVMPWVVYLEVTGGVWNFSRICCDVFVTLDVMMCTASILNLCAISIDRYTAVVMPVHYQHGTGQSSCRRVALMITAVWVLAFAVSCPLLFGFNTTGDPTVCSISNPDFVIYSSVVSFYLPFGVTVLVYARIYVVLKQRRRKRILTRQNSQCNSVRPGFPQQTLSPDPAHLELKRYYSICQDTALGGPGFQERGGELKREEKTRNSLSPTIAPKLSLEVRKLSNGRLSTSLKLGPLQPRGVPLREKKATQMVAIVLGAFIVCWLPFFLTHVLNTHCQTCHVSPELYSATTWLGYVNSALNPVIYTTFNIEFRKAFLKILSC
Assay [6] is described as follows: Displacement of [3H]-YM-09151-2 from cloned dopamine D4.2 receptor (unknown origin) expressed in Sf9 cells after 60 mins. Also noted: species or system Homo sapiens. In short, it runs like this:
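Sf9 membranes with cloned D4.2 receptor incubated with 0.2 nM [3H]YM-09151-2 for 60 min at 27 °C in 50 mM Tris-HCl pH 7.4, 5 mM MgCl2, 5 mM EDTA, 5 mM KCl, 1.5 mM CaCl2. Clozapine defined nonspecific binding. Filtered on glass-fiber filters presoaked in 0.3% PEI.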

Assay [7] has as its target 5-hydroxytryptamine receptor 6 (Homo sapiens, UniProt P50406). The assay can be described thus: Displacement of [3H]-LSD from human recombinant 5HT-6 receptor expressed in CHOK1 cell membranes after 60 mins. Also noted: species or system CHO-K1. In short, it runs like this: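 CHO-K1 membranes expressing human 5-HT6 incubated with 1 nM [3H]LSD for 60 min at 27 °C in 50 mM Tris-HCl pH 7.4 containing 4 mM CaCl2 and 0.1% ascorbic acid. Terminated by filtration on glass-fiber filters presoaked in 0.5% PEI. Methiothepin defined nonspecific binding.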

Assay [8] deals with 5-hydroxytryptamine receptor 7 (Homo sapiens, UniProt P34969). The assay can be described thus: Displacement of [3H]-LSD from human recombinant 5HT-7 receptor expressed in CHOK1 cell membranes after 120 mins. Also noted: species or system CHO-K1. In outline:
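CHO-K1 membranes expressing human 5-HT7 incubated with 3 nM [3H]LSD for 120 min at 27 °C in 50 mM Tris-HCl pH 7.4, 10 mM MgSO4, 0.5 mM EDTA. Filtered on glass-fiber filters presoaked in 0.3% PEI. Methiothepin defined nonspecific binding.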

Assay [9] concerns the target T3, 5-hydroxytryptamine receptor 1A (Homo sapiens, UniProt P08908).
T3 sequence (P08908 whole entry): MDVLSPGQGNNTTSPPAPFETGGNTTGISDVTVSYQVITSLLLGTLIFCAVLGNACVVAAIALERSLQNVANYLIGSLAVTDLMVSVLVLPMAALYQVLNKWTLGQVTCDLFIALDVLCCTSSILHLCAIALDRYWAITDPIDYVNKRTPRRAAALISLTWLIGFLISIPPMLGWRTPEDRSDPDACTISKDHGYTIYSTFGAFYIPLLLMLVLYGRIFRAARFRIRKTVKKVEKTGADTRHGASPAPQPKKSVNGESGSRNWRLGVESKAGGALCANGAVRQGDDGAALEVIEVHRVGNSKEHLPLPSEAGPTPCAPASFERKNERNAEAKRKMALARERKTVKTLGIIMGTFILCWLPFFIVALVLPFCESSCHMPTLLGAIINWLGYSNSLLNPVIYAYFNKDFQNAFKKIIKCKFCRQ
The assay can be described thus: Displacement from [3H]8-OH-DPAT from human recombinant 5HT-1A receptor expressed in HEK293 cells after 120 mins. The assay is classed as cell-based. In short, it runs like this:
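Membranes from HEK293-EBNA cells stably expressing recombinant human 5-HT1A. Incubated with 2 nM [3H]8-OH-DPAT and test compound at a range of concentrations in 50 mM Tris-HCl pH 7.4 with 5 mM MgSO4.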

For assay [10], the target named is T1, 5-hydroxytryptamine receptor 2A. The assay can be described thus: Antagonist activity at serotonin-activated human recombinant 5HT-2A receptor expressed in HEK293 cells assessed as decrease in intracellular calcium level after 5 mins measured for 1 min by fluorescence assay. The assay is classed as functional, cell-based. To be noted: read-out: EC50 (the source's name). In outline: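 Cells were washed with HBSS/20 mM HEPES, then loaded 50 min with Fluo-4 NW dye in HBSS with 2.5 mM probenecid. Compound was added for 5 min at 37 °C, then serotonin; fluorescence followed 1 min. Run in duplicate or quadruplicate, repeated several times; IC50 by nonlinear regression.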

Assay [11] deals with T2, 5-hydroxytryptamine receptor 2C. The assay can be described thus: Antagonist activity at serotonin-activated human recombinant 5HT-2C receptor expressed in HEK293 cells assessed as decrease in intracellular calcium level after 5 mins measured for 1 min by fluorescence assay. The class given is functional, cell-based. To be noted: read-out: EC50 (the source's name). In outline: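 Intracellular calcium read on HEK293 cells stably expressing human receptor, seeded 10,000 cells/well and grown 24 h at 37 °C, 5% CO2. Cells were washed with HBSS/20 mM HEPES, then loaded 50 min with Fluo-4 NW dye in HBSS with 2.5 mM probenecid. Compound was added for 5 min at 37 °C, then serotonin; fluorescence followed 1 min. Run in duplicate or quadruplicate, repeated several times; IC50 by nonlinear regression.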

T1 sequence (P28223 whole entry): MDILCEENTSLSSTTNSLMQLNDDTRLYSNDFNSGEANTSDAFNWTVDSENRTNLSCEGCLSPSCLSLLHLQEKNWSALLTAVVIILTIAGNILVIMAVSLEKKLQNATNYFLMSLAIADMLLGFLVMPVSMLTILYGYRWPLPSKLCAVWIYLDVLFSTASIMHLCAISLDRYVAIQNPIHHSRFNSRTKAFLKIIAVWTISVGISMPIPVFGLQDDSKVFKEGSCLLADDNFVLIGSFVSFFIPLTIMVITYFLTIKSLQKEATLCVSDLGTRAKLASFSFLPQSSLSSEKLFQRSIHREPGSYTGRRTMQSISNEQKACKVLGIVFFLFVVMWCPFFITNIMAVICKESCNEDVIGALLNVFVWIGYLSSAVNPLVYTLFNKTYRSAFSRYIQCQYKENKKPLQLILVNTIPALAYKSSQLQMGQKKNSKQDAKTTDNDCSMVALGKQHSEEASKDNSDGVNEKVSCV
Chain of 5-hydroxytryptamine receptor 6 (P50406 whole entry): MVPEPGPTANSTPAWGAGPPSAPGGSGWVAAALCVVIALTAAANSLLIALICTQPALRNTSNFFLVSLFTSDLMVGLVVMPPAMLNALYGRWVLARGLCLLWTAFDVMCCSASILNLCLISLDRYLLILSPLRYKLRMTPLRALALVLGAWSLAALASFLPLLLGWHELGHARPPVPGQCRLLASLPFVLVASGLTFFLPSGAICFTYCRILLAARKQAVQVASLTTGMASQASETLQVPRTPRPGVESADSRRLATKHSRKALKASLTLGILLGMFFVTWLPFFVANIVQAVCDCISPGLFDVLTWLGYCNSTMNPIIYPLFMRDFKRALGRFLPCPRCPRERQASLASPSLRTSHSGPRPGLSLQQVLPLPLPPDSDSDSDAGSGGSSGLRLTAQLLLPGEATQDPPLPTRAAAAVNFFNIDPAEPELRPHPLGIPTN
Chain of 5-hydroxytryptamine receptor 7 (P34969 whole entry): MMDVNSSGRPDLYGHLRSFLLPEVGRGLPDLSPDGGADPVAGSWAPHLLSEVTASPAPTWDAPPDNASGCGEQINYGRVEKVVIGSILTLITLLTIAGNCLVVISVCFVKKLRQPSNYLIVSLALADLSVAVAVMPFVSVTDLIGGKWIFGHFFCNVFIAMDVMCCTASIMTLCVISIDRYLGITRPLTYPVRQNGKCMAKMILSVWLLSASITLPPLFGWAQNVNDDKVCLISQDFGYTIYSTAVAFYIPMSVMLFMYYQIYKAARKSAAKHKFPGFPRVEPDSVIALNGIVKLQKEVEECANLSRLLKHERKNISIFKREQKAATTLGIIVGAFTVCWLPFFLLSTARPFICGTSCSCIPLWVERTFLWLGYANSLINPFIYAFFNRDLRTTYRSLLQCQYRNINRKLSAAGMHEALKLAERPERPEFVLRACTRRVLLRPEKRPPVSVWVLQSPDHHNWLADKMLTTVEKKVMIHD

For the compound `CN1CCN(c2nc3c(c(N(C)C)n2)CCNCC3)CC1`, the inhibition in vivo at 50 mg/kg in the assay on Mus musculus [1] is 12.2%; in the assay on Mus musculus [2], 12.5%. The IC50 in assay [3] and in [5] was above 10000 nM each time. Moreover, the EC50 in assay [4] worked out at 1200 nM.
As to `COc1cccc(Nc2nc(Cc3ccccc3)nc3c2CCNCC3)c1`, the inhibition in vivo at 50 mg/kg with Mus musculus [1] was 63.9%; in the assay on Mus musculus [2], 55.8%. The IC50 on D(2) dopamine receptor came to 163 nM; on D(3) dopamine receptor, 941 nM; in assay [6] it was 549 nM; in assay [7] it was 30.4 nM; in assay [8], 497 nM; in assay [9] it was 823 nM. In addition, the IC50 in assay [10] came out at 77.6 nM; in assay [11] it was 9.2 nM; in assay [3], 84.4 nM; in assay [5] it was 37.3 nM.
Turning to `CCN(CC)c1nc(N2CCN(C)CC2)nc2c1CCNCC2`, the inhibition in vivo at 50 mg/kg in the assay on Mus musculus [1] is 9.01%; in the assay on Mus musculus [2] it was 4.17%. Further, the IC50 in [10] is 2900 nM; in assay [3], above 10000 nM; in assay [5] it was above 10000 nM.
Take `COc1cccc(Nc2nc(N3CCN(C)CC3)nc3c2CCNCC3)c1`: the IC50 in assay [11] is 2300 nM; in [3] it was above 10000 nM; in assay [5], 2850 nM.
Take `CN1CCN(c2nc3c(c(N4CCOCC4)n2)CCNCC3)CC1`: the IC50 in assay [3] and in [5] was above 10000 nM throughout. For the same compound, in [4], the EC50 came out at 9600 nM.
As to `CN1CCN(c2nc3c(c(Nc4ccc(F)cc4)n2)CCNCC3)CC1`, the inhibition in vivo at 50 mg/kg turned out to be 5.61% with Mus musculus [1] and 11% with Mus musculus [2]. Also, the IC50 amounted to 153 nM in assay [10], 1500 nM in [11], 215 nM in assay [3] and 337 nM in [5].
Take `c1ccc(Cc2nc3c(c(N4CCSCC4)n2)CCNCC3)cc1`: the inhibition in vivo at 50 mg/kg with Mus musculus [1] amounted to 12%; in the assay with Mus musculus [2], 18.4%. In addition, the IC50 in [10] was 96.3 nM; in assay [3], 1270 nM; in [5], 333 nM.
In the case of `Fc1ccc(Nc2nc(Cc3ccccc3)nc3c2CCNCC3)cc1`, the IC50 in assay [11] was determined as 2.6 nM; in assay [3] it was 1.95 nM; in assay [5], 8.5 nM.
Regarding `CCNc1nc(N2CCN(C)CC2)nc2c1CCNCC2`, the IC50 in assay [3] and in [5] was above 10000 nM each time. Also, in [4], the EC50 was above 10000 nM.
Consider `Fc1cccc(Nc2nc(Cc3ccccc3)nc3c2CCNCC3)c1`, for which the inhibition in vivo at 50 mg/kg with Mus musculus [1] is 68.9%; in the assay on Mus musculus [2] it was 69.4%. Besides, the IC50 worked out at 63.3 nM on D(2) dopamine receptor; 674 nM at D(3) dopamine receptor; 735 nM in assay [6]; 22.2 nM in assay [7]; 1060 nM in assay [8]; 1250 nM in [9]. Moreover, the IC50 in assay [10] was found to be 27.9 nM; in assay [3] it was 4.92 nM; in assay [5], 13.3 nM.
Take `CN1CCN(c2nc3c(c(N4CCSCC4)n2)CCNCC3)CC1`: the inhibition in vivo at 50 mg/kg was -15% with Mus musculus [1] and 2.1% in the assay with Mus musculus [2]. In addition, the IC50 is 687 nM in assay [10], above 10000 nM in [3] and above 10000 nM in assay [5]. For the same compound, the EC50 in assay [4] was above 10000 nM.

For orientation: inhibition in vivo means the relative decrease from the control value, in per cent. What is called EC50 is the concentration giving half of the maximal effect.
